This passage reports IC50 and FC50 results from ChEMBL document CHEMBL1128344 (J Med Chem, 1995).

Where only a bound is given, the exact number is not on record here.

T1 sequence (P00533 whole entry): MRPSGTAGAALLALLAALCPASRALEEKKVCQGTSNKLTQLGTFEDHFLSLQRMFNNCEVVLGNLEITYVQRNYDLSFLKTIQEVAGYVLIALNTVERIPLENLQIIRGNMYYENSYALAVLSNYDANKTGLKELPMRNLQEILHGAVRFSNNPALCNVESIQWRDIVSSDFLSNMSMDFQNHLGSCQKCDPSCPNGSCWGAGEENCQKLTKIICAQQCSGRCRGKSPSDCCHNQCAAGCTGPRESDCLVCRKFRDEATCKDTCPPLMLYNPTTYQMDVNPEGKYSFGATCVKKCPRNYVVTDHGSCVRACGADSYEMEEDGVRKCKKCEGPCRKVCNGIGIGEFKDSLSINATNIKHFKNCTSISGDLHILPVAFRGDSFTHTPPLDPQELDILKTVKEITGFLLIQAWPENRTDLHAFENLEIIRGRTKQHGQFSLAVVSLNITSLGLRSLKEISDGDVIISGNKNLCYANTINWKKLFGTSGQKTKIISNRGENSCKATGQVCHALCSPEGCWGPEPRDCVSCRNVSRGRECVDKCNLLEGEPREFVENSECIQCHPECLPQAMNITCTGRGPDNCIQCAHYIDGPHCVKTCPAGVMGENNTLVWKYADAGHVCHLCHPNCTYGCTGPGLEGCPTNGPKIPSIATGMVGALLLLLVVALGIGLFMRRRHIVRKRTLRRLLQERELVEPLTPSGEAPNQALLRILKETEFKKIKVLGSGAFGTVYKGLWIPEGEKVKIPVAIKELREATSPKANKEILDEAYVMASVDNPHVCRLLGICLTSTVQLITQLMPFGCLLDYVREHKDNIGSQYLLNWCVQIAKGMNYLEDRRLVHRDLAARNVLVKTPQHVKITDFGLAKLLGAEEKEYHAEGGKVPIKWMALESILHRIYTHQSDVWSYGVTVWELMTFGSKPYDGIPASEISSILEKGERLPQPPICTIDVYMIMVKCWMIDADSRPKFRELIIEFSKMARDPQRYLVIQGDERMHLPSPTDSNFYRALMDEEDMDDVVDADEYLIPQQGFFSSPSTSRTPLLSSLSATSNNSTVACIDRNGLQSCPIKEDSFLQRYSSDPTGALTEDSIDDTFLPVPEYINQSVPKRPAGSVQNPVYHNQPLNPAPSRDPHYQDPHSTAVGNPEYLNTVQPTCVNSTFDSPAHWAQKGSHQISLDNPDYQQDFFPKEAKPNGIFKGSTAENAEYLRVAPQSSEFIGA

Tested on in the first test: not listed separately
The test can be described thus: Inhibition of v-src from baculovirus culture.
Details: not given
In a few lines: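 pp60v-src from v-src baculovirus-infected insect cells, bound via monoclonal antibody to 0.65 μm latex beads. Activity was measured as ³²P incorporation from [γ-³²P]ATP into poly[(glu)4(tyr)1] substrate.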
For the compound `CN1C(=S)C(C(=O)c2ccco2)c2ccccc21` (configuration not stated), 10.8 µM corresponded to half-maximal inhibition (IC50). Same read-out and setting: under `CN1C(=S)C(C(=O)Nc2ccccc2)c2ccccc21` (configuration not stated) stands 10 µM; under `CN(C)CCCn1c(SSc2c(C(=O)Nc3ccccc3)c3ccccc3n2CCCN(C)C)c(C(=O)Nc2ccccc2)c2ccccc21`, 5.6 µM. Still for that read-out and setting: to `CC(=O)C1C(=S)N(C)c2ccccc21` (configuration not stated) belongs greater than 50 µM; to `CC1C(=S)N(C)c2ccccc21` (configuration not stated), greater than 100 µM.

Another test addresses T1, Epidermal growth factor receptor (Homo sapiens, UniProt P00533). Description: Inhibitory concentration compound against EFGR tyrosine kinase obtained from plasma membrane vesicles from cultured A431 cells.
Details: not given
The format is cell-free, A-431.
With `COC(=O)c1ccccc1NC(=O)c1c(SSc2c(C(=O)Nc3ccccc3C(=O)OC)c3ccccc3n2C)n(C)c2ccccc12`, the concentration for half-maximal inhibition (IC50) was greater than 100 µM. On to `Cn1c(SSc2c(C(=O)Nc3cccs3)c3ccccc3n2C)c(C(=O)Nc2cccs2)c2ccccc21`, for which the IC50 is greater than 100 µM. `Cn1c(SSc2c(C(=O)Nc3ccccc3)c3ccccc3n2C)c(C(=O)Nc2ccccc2)c2ccccc21` showed a concentration for half-maximal inhibition (IC50) of 10.9 µM.

Compound `CN(C)CCNC(=O)c1c(SSc2c(C(=O)NCCN(C)C)c3ccccc3n2C)n(C)c2ccccc12` came in with a concentration for half-maximal inhibition (IC50) of 17.5 µM. As to `Cn1c(SSc2c(C(=O)Nc3cccnc3)c3ccccc3n2C)c(C(=O)Nc2cccnc2)c2ccccc21`, the IC50 is greater than 100 µM. Same read-out and setting: under `Cn1c(SSc2c(C(=O)NCc3ccccc3)c3ccccc3n2C)c(C(=O)NCc2ccccc2)c2ccccc21` stands 1.7 µM. Still for that read-out and setting: under `CCn1c(SSc2c(C(=O)Nc3ccccc3)c3ccccc3n2CC)c(C(=O)Nc2ccccc2)c2ccccc21` stands greater than 100 µM; under `Cn1c(SSc2c(C(=O)c3ccccc3)c3ccccc3n2C)c(C(=O)c2ccccc2)c2ccccc21`, greater than 100 µM. In the case of `Cn1c(SSc2c(C(=O)Nc3ccncc3)c3ccccc3n2C)c(C(=O)Nc2ccncc2)c2ccccc21`, the IC50 is greater than 100 µM.

In the case of `COC(=O)c1cccc(NC(=O)c2c(SSc3c(C(=O)Nc4cccc(C(=O)OC)c4)c4ccccc4n3C)n(C)c3ccccc23)c1`, the IC50 was greater than 100 µM. The compound `O=C(Nc1ccccc1)c1c(SSc2[nH]c3ccccc3c2C(=O)Nc2ccccc2)[nH]c2ccccc12` registered an IC50 of 100 µM.

As to `NC(Cc1c(SSc2[nH]c3ccccc3c2CC(N)C(=O)NCc2ccccc2)[nH]c2ccccc12)C(=O)NCc1ccccc1` (configuration not stated), the IC50 is 3.3 µM. `Cc1c(SSc2c(C)c3ccccc3n2C)n(C)c2ccccc12` had an IC50 greater than 100 µM.

On to `COC(=O)c1ccc(NC(=O)c2c(SSc3c(C(=O)Nc4ccc(C(=O)OC)cc4)c4ccccc4n3C)n(C)c3ccccc23)cc1`, for which the IC50 was greater than 100 µM. Still for that read-out and setting: under `Cn1c(SSc2c(C(=O)c3ccco3)c3ccccc3n2C)c(C(=O)c2ccco2)c2ccccc21` stands 7.7 µM; under `c1ccc(-c2c(SSc3[nH]c4ccccc4c3-c3ccccc3)[nH]c3ccccc23)cc1`, 100 µM; under `CNC(=O)c1c(SSc2[nH]c3ccccc3c2C(=O)NC)[nH]c2ccccc12`, 6.1 µM. `Cn1c(SSc2c(C(=O)Nc3ccccn3)c3ccccc3n2C)c(C(=O)Nc2ccccn2)c2ccccc21`: the midpoint of inhibition, the IC50, lay at 47 µM. With `Cc1ccc(S(=O)(=O)c2c(SSc3[nH]c4ccccc4c3S(=O)(=O)c3ccc(C)cc3)[nH]c3ccccc23)cc1`, the IC50 stood at 28.7 µM. Same read-out and setting: under `CNC(=O)c1c(SSc2c(C(=O)NC)c3ccccc3n2C)n(C)c2ccccc12` stands 1.8 µM; under `CN(C(=O)c1c(SSc2c(C(=O)N(C)c3ccccc3)c3ccccc3n2C)n(C)c2ccccc12)c1ccccc1`, greater than 100 µM; under `O=C(NCc1ccccc1)c1c(SSc2[nH]c3ccccc3c2C(=O)NCc2ccccc2)[nH]c2ccccc12`, 15 µM.

Target in a further test: not listed separately
Description: Inhibitory concentration of the against pp60v-src tyrosine kinase obtained from v-src baculovirus-infected insect cells.
Details: not given
As for `Cn1c(SSc2c(C(=O)Nc3ccccc3)c3ccccc3n2C)c(C(=O)Nc2ccccc2)c2ccccc21`, the IC50 amounted to 3.2 µM. Turning to `Cn1c(SSc2c(C(=O)Nc3ccccc3)c3cc(C(F)(F)F)ccc3n2C)c(C(=O)Nc2ccccc2)c2cc(C(F)(F)F)ccc21`, the IC50 amounted to 5.8 µM.

For the next test, the target named is T1, Epidermal growth factor receptor. The test can be described thus: Inhibition of EFGR tyrosine kinase from A431 cells. The class given is cell-based. As to conditions: A-431. In a few lines:
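Enzyme source was the native EGFR complex in plasma membrane vesicles shed from cultured A431 epidermoid carcinoma cells. Kinase activity was measured as ³²P incorporation from added [γ-³²P]ATP into a 6:3:1 random copolymer of glutamate, alanine and tyrosine.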
In turn, `CN1C(=S)C(C(=O)c2ccco2)c2ccccc21` (configuration not stated) showed an FC50 greater than 100 µM.

In the case of `CN1C(=S)C(C(=O)Nc2ccccc2)c2ccccc21` (configuration not stated), the FC50 was determined as 1 µM. Take `CN1C(=S)C(C(=O)c2ccccc2)c2ccccc21` (configuration not stated): the FC50 is greater than 100 µM. Same read-out and setting: to `CN1C(=S)C(C(=O)c2ccc(C(=O)O)cc2)c2ccccc21` (configuration not stated) belongs 8.7 µM; to `CN(C)CCCn1c(SSc2c(C(=O)Nc3ccccc3)c3ccccc3n2CCCN(C)C)c(C(=O)Nc2ccccc2)c2ccccc21`, 26 µM; to `CC(=O)C1C(=S)N(C)c2ccccc21` (configuration not stated), greater than 100 µM. On the same count and under the same terms, under `CC1C(=S)N(C)c2ccccc21` (configuration not stated) stands greater than 100 µM; under `COC(=O)c1ccc(C(=O)C2C(=S)N(C)c3ccccc32)cc1` (configuration not stated), greater than 100 µM.

Usually IC50 stands for the concentration that inhibits the measured activity by half. Read a low IC50 as greater potency.
